Assays:
[1] = molecular target: T1, Phosphatidylinositol 4,5-bisphosphate 3-kinase catalytic subunit delta isoform (Homo sapiens, UniProt O00329); assay: Inhibition of PI3K delta
T1 sequence (O00329 whole entry): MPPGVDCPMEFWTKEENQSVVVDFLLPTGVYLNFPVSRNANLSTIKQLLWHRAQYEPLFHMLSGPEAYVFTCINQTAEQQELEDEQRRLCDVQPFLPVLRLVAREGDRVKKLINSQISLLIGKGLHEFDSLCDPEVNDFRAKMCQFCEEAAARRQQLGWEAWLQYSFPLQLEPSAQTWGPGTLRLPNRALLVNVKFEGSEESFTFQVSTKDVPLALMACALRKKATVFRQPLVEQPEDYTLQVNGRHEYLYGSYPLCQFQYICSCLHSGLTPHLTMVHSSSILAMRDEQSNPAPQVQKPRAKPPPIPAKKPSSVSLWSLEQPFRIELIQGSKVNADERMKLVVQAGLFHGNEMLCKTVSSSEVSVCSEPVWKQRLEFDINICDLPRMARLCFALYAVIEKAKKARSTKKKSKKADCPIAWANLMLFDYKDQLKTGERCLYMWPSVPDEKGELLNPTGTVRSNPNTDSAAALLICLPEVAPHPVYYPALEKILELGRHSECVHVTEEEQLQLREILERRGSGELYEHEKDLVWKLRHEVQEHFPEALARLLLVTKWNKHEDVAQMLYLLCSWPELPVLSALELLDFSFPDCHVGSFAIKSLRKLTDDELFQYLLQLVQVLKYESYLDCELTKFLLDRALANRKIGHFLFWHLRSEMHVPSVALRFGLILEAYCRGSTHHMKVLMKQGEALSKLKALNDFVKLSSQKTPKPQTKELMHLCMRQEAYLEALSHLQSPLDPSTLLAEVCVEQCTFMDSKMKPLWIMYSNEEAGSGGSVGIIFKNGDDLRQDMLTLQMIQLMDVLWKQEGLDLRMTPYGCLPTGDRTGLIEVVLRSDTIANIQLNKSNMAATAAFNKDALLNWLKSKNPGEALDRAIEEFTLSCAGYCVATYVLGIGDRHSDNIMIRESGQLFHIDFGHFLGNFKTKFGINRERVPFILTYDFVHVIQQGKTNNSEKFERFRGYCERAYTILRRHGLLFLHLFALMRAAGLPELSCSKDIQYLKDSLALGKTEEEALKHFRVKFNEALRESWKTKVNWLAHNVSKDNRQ

[2] = molecular target: Phosphatidylinositol 4,5-bisphosphate 3-kinase catalytic subunit gamma isoform (Homo sapiens, UniProt P48736); assay: Inhibition of PI3K gamma
[3] = molecular target: Phosphatidylinositol 4,5-bisphosphate 3-kinase catalytic subunit beta isoform (Homo sapiens, UniProt P42338); assay: Inhibition of PI3K beta
[4] = molecular target: Phosphatidylinositol 4,5-bisphosphate 3-kinase catalytic subunit alpha isoform (Homo sapiens, UniProt P42336); assay: Inhibition of PI3K alpha
[5] = Oral bioavailability in Han-Wistar rat at 3 mg/kg; type: ADME, organism-based; conditions: in vivo
[6] = Cmax in Han-Wistar rat at 3 mg/kg, po; type: ADME, organism-based; design: dose 3 mg/kg, route oral; conditions: in vivo
Summary of the method: (§1)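 Male-or-unspecified Han–Wistar rats were given a single oral dose of 3 mg/kg. Plasma Cmax is reported in ng/mL and AUC in ng h/mL.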

[7] = AUC in Han-Wistar rat at 3 mg/kg, po; type: ADME, organism-based; design: dose 3 mg/kg, route oral; conditions: plasma; summary of the method: as §1
[8] = Clearance in Han-Wistar rat at 1 mg/kg, iv; type: ADME, organism-based; design: dose 1 mg/kg, route intravenous; conditions: in vivo
Summary of the method: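 Han–Wistar rats were dosed intravenously at 1 mg/kg. Clearance is reported in mL/min/kg.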

[9] = molecular target: Mitogen-activated protein kinase 14 (Homo sapiens) (UniProt Q16539); assay: Inhibition of SAPK2a at 10 uM
[10] = molecular target: Serine/threonine-protein kinase pim-1 (Homo sapiens) (UniProt P11309); assay: Inhibition of PIM1 at 10 uM
Rattus norvegicus = assay: Inhibition of anti-CD3-induced IL2 release in po dosed Lewis rat blood; type: functional
Summary of the method: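 Acute T-cell activation was induced by anti-CD3 antibody in male Lewis rats. Compound was given orally, and IL2 released into blood was measured. Percent inhibition of IL-2 was plotted against log dose (mg/kg) to derive ED50. Values are mean ± SEM, n = 8.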

Hepatocyte = assay: Clearance in rat hepatocyte assessed per mg of protein at 2 uM; type: ADME, cell-based, Liver; conditions: hepatocytes
[11] = Clearance in rat microsomes assessed per mg of protein at 0.5 uM; type: ADME, Liver, Microsome; conditions: liver microsomes
[12] = Clearance in human microsomes assessed per mg of protein at 0.5 uM; type: ADME, Microsome
Homo sapiens = organism: Homo sapiens; assay: Selectivity for human PI3K gamma over human PI3K delta
Neutrophil = assay: Inhibition of fMLP-stimulated superoxide production in TNF alpha-primed human neutrophils by spectrophotometry; type: functional, cell-based
Summary of the method: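 Human neutrophils were primed with TNFα and stimulated with fMLP, and cellular superoxide production was monitored. Inhibition values are quoted in nM.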

Chain of Phosphatidylinositol 4,5-bisphosphate 3-kinase catalytic subunit alpha isoform (P42336 whole entry, canonical isoform): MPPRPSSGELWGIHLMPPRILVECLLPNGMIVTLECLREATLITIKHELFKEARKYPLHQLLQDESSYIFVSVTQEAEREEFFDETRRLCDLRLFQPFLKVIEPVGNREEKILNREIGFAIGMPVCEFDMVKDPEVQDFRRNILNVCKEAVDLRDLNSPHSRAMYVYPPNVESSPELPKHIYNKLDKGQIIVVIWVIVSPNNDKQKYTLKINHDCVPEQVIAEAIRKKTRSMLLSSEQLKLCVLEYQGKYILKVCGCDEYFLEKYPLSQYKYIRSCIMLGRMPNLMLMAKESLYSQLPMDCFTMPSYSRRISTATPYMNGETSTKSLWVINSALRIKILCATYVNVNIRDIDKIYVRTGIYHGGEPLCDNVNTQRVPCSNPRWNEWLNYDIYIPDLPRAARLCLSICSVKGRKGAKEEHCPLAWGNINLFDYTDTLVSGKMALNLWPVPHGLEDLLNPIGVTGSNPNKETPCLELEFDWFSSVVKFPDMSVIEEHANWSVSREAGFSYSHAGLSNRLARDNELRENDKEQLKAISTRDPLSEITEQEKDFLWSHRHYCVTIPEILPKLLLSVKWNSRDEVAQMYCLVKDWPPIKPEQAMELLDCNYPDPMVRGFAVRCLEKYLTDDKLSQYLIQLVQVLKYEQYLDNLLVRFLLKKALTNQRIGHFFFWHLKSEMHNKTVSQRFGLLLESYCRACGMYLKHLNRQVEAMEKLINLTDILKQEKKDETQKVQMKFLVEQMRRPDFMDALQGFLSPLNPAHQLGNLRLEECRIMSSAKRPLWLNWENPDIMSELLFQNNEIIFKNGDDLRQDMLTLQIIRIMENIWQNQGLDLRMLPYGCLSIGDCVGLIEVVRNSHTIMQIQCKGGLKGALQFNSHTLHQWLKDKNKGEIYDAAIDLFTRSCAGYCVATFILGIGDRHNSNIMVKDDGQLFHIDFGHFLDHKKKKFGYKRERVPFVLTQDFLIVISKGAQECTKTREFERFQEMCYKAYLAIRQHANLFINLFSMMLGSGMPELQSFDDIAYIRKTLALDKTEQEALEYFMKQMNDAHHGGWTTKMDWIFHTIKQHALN
Chain of Phosphatidylinositol 4,5-bisphosphate 3-kinase catalytic subunit gamma isoform (P48736 whole entry, canonical isoform): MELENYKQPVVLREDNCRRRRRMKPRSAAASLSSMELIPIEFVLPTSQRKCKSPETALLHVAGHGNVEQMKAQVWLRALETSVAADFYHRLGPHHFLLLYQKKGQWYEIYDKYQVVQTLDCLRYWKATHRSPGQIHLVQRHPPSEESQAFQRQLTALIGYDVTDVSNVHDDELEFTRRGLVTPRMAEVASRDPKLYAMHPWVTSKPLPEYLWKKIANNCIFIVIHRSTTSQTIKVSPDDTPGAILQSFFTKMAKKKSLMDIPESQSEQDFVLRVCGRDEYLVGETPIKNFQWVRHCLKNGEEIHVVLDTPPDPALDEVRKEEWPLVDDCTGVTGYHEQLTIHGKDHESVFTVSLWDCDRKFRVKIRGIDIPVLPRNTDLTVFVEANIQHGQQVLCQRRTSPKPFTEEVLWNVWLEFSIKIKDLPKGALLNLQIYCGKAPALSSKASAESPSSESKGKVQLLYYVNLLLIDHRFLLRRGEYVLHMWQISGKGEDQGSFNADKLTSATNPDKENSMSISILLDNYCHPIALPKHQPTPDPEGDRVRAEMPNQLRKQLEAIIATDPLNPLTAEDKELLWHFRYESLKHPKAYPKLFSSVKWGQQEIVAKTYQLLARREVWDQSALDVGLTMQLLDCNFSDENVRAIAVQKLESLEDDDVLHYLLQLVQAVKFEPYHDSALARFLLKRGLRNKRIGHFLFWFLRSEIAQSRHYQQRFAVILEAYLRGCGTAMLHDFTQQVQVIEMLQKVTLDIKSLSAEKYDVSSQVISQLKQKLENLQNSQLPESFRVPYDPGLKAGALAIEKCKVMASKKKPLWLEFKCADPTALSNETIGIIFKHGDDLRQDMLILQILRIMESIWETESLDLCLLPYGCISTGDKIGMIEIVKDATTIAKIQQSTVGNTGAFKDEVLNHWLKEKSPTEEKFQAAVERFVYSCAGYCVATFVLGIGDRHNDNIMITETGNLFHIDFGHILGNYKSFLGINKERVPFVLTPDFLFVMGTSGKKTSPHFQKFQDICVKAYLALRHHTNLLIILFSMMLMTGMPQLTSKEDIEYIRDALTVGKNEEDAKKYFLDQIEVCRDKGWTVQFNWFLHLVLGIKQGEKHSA
Chain of Phosphatidylinositol 4,5-bisphosphate 3-kinase catalytic subunit beta isoform (P42338 whole entry, canonical isoform): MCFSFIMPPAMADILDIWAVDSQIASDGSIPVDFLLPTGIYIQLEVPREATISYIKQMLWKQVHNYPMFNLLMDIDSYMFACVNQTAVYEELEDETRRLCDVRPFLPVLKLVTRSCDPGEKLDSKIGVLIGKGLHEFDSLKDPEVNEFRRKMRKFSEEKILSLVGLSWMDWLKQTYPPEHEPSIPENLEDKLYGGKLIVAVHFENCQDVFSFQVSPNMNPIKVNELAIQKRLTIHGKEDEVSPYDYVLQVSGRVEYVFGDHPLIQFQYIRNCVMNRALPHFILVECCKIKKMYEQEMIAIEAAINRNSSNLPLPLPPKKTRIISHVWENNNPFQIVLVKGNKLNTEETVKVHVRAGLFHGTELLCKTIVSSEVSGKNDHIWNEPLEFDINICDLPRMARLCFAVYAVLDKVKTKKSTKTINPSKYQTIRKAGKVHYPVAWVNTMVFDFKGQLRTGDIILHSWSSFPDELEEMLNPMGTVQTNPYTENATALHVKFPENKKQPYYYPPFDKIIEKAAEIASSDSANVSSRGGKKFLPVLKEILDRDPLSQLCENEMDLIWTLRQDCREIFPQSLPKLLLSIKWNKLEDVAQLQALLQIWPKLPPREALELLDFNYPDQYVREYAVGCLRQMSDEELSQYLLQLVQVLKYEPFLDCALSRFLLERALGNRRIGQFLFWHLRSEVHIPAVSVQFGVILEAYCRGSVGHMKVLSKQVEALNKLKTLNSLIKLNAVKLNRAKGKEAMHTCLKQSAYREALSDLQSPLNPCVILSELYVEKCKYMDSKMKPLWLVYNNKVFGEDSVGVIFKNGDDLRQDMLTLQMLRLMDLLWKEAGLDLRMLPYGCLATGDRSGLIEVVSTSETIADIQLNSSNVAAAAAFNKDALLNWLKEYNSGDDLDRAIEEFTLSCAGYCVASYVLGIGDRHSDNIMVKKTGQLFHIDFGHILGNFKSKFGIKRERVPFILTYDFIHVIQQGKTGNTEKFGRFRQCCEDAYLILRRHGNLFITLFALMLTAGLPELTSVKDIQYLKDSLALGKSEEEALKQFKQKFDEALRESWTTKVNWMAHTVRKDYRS
Chain of Serine/threonine-protein kinase pim-1 (Homo sapiens) (P11309 whole entry, looked up): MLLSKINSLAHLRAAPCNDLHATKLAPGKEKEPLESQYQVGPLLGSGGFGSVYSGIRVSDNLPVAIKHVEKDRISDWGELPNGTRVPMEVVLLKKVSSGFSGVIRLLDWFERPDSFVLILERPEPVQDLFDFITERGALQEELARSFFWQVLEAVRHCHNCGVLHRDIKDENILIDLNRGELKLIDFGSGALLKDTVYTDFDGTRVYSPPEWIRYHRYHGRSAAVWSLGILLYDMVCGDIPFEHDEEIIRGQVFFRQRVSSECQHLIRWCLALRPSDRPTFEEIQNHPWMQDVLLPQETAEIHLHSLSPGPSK
Chain of Mitogen-activated protein kinase 14 (Homo sapiens) (Q16539 whole entry): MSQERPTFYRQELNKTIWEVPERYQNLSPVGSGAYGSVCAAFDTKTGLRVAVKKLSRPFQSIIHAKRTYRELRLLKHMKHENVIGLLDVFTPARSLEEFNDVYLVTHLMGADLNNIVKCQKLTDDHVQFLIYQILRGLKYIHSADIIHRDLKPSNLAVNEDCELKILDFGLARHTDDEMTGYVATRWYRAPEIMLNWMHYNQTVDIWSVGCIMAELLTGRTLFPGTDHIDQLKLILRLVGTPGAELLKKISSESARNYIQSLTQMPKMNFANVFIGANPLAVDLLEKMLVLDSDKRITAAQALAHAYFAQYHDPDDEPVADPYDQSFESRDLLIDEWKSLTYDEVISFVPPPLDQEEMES

SMILES	IC50 [1] [nM]	IC50 [2] [nM]	IC50 [3] [nM]	IC50 [4] [nM]	also measured
Cc1ccc(-c2ccc3c(c2)N(c2nc4c(s2)C(=O)NC(C)(C)C4)CCO3)nn1	–	–	–	–	bioavailability [5]: 66%; Cmax [6]: 185 ng/mL; AUC [7]: 2470 ng·h/mL
Cn1cc(-c2ccc3c(c2)N(c2nc4c(s2)C(=O)NC(C)(C)C4)CCO3)cn1	–	–	–	–	clearance [8]: 7 mL/min/kg; bioavailability [5]: 97%; Cmax [6]: 1220 ng/mL; inhibition [9]: > 50%; AUC [7]: 6160 ng·h/mL; inhibition [10]: > 50%; ED50 (Rattus norvegicus): 25 mg/kg; clearance (Hepatocyte): 0 µL/min/mg
CC1(C)CC(=O)c2sc(N3CCOc4ccc(-c5ccccn5)cc43)nc2C1	74	258	2000	677	–
CC1(C)Cc2nc(N3CCOc4ccc(-c5ccn[nH]5)cc43)sc2C(=O)N1	90	145	1470	917	–
Cc1ccc(-c2ccc3c(c2)N(c2nc4c(s2)C(=O)CC(C)(C)C4)CCO3)cn1	26	73	308	164	microsomal CLint at 0.5 µM [11]: 25 µL/min/mg; microsomal CLint at 0.5 µM [12]: 48 µL/min/mg
CC1(C)Cc2nc(N3CCOc4cc(F)ccc43)sc2C(=O)N1	783	357	1240	–	–
Cn1ccnc1-c1ccc2c(c1)N(c1nc3c(s1)C(=O)NC(C)(C)C3)CCO2	285	819	3520	2900	–
CC1(C)Cc2nc(N3CCOc4ccccc43)sc2C(=O)N1	1630	959	1230	–	fold change (FC) (Homo sapiens): 2
COc1ccc2c(c1)OCCN2c1nc2c(s1)C(=O)NC(C)(C)C2	230	440	1590	1130	–
CC1(C)Cc2nc(N3CCOc4cnccc43)sc2C(=O)N1	> 20000	–	–	–	–
CC1(C)CC(=O)c2sc(N3CCOCC3)nc2C1	–	–	–	–	microsomal CLint at 0.5 µM [11]: 6 µL/min/mg; CL (Hepatocyte): 7 µL/min/mg
CC1(C)Cc2nc(N3CCOCC3)sc2C(=O)N1	722	5280	450	2370	IC50 (Neutrophil): 2960 nM; microsomal CLint at 0.5 µM [12]: 1 µL/min/mg; CL (Hepatocyte): 1 µL/min/mg

Second part, led by results:

IC50 [1] [nM]	IC50 [2] [nM]	IC50 [3] [nM]	IC50 [4] [nM]	SMILES	also measured
153	321	1620	1110	CC1(C)Cc2nc(N3CCOc4ccc(Br)cc43)sc2C(=O)N1	–
549	3130	5340	2850	CC1(C)CC(=O)c2sc(N3CCOc4cc(Br)ccc43)nc2C1	–
614	829	511	676	CC1(C)CC(=O)c2sc(N3CCOc4ccccc43)nc2C1	fold change (FC) (Homo sapiens): 2; IC50 (Neutrophil): 759 nM; microsomal CLint at 0.5 µM [11]: 220 µL/min/mg; microsomal CLint at 0.5 µM [12]: 47 µL/min/mg; CL (Hepatocyte): 162 µL/min/mg
249	829	1920	1970	CC1(C)CC(=O)c2sc(N3CCOc4ccc(Br)cc43)nc2C1	–
49	52	336	294	Cn1cc(-c2ccc3c(c2)N(c2nc4c(s2)C(=O)CC(C)(C)C4)CCO3)cn1	IC50 (Neutrophil): 44 nM; microsomal CLint at 0.5 µM [11]: 39 µL/min/mg; microsomal CLint at 0.5 µM [12]: 36 µL/min/mg; CL (Hepatocyte): 8 µL/min/mg

Source: ChEMBL document CHEMBL1155924, “Achieving multi-isoform PI3K inhibition in a series of substituted 3,4-dihydro-2H-benzo[1,4]oxazines” (Bioorg Med Chem Lett, 2008)
